ChEMBL document CHEMBL1275394, “Design, synthesis, and biological evaluation of novel hybrid dicaffeoyltartaric/diketo acid and tetrazole-substituted L-chicoric acid analogue inhibitors of human immunodeficiency virus type 1 integrase” (J Med Chem, 2010)

How the values were obtained:
MT2 = assay: Cytotoxicity against human MT2 cells assessed as concentration required to 5% inhibition of cell growth relative to control; type: cell-based
How it was run: (§1)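 MT-2 cells were grown in RPMI-1640 without antibiotics and exposed to compound. CT50 and CT5 are the concentrations inhibiting cellular replication by 50% and 5% relative to untreated control; CT5 corresponds to 95% viable cells. Values are the mean of triplicate assays with SD.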

[1] = tested on: Human immunodeficiency virus; assay: Antiviral activity against HIV LAI infected in human MT2 cells assessed as protection against virus-induced cytopathic effect; type: functional, organism-based; details: Human immunodeficiency virus 1, LAI
How it was run: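 MT-2 cells were cultured in RPMI-1640 without antibiotics and infected with HIV LAI. EC50 is the concentration protecting 50% of cells from virus-induced cytopathic effect. Values are the mean of triplicate assays with SD.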

[2] = Inhibition of HIV NL4-3 recombinant histidine-tagged integrase strand transfer activity expressed in Escherichia coli BL21 (DE3); set-up: species or system Human immunodeficiency virus
[3] = Cytotoxicity against human MT2 cells assessed as concentration required to 50% inhibition of cell growth relative to control; type: cell-based; details: read-out: Activity; how it was run: as §1
[4] = Inhibition of HIV NL4-3 recombinant histidine-tagged integrase 3'-end processing activity expressed in Escherichia coli BL21 (DE3); set-up: species or system Human immunodeficiency virus
How it was run: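 N-terminal 6-His-tagged HIV-1 NL4-3 IN expressed in E. coli BL21 DE3 pLysS, Ni2+ affinity purified (>95%), stored at -80 °C. The 32P-labeled blunt-end V1/V2 duplex mimicking the viral LTR was incubated with IN and increasing compound concentrations at 37 °C for 1 h, in triplicate. Products were resolved by denaturing PAGE and quantified by phosphorimager. 3'-processing was read as the 21mer to 19mer conversion.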

[5] = Therapeutic index, ratio of CT50 for human MT2 cells to EC50 for HIV LAI; type: cell-based; details: read-out: TI

Row | EC50 [1] [nM] | IC50 [2] [nM] | IC50 [4] [nM] | SMILES | Activity (MT2) [µM] | CC50 [3] [nM] | selectivity ratio [5]
1 | > 36000 | 810 | 1100 | O=C(/C=C(\O)C(=O)O)/C=C/c1ccc(O)c(O)c1 | 32 | 80000 | 
2 | > 37500 | 2550 | 2280 | O=C(/C=C/c1ccc(O)c(O)c1)Nc1ccccc1C(=O)/C=C(\O)C(=O)O | 23.3 | 53000 | 
3 | > 34000 | 360 | 110 | O=C(/C=C/c1ccc(O)c(O)c1)Nc1cccc(C(=O)/C=C(\O)C(=O)O)c1 | 20.4 | 52800 | 
4 | > 51000 | 130 | 120 | O=C(/C=C/c1ccc(O)c(O)c1)Nc1cc(NC(=O)/C=C/c2ccc(O)c(O)c2)cc(C(=O)/C=C(\O)C(=O)O)c1 | > 50.7 | > 50700 | 
5 | 110000 | 1270 | 4050 | O=C(/C=C/c1ccc(O)c(O)c1)O[C@@H](C(=O)O)[C@@H](OC(=O)c1cccn1Cc1ccc(F)cc1)C(=O)O | 41.8 | 399000 | 
6 | 330 | 440 | 340 | O=C(/C=C/c1ccc(O)c(O)c1)O[C@@H](c1nnn[nH]1)[C@@H](OC(=O)/C=C/c1ccc(O)c(O)c1)c1nnn[nH]1 | 28.4 | 422000 | > 350
7 | > 16900 | 350 | 400 | O=C(/C=C/c1ccc(O)c(O)c1)Nc1ccc(C(=O)/C=C(\O)C(=O)O)cc1 | 26.1 | 47200 | 
8 | 60 | 210 | 390 | O=C(/C=C/c1cc(O)c(O)c(O)c1)OC(c1nnn[nH]1)C(OC(=O)/C=C/c1cc(O)c(O)c(O)c1)c1nnn[nH]1 (single isomer, unassigned) | 11.3 | 48900 | > 350
9 | 80500 | 6080 | 19100 | O=C(/C=C/c1ccc(O)c(O)c1)O[C@@H](C(=O)O)[C@@H](O)C(=O)O [CAFTARIC ACID] | 49.6 | 325000 | 

Further lines, the molecule ahead of its results:

Row | SMILES | EC50 [1] [nM] | IC50 [2] [nM] | IC50 [4] [nM] | Activity (MT2) [µM] | CC50 [3] [nM] | selectivity ratio [5]
10 | O=C(O)/C(O)=C/C(=O)c1ccc(O)c(O)c1 | > 67000 | 1130 | 470 | 67 | 178000 | 
11 | COC(=O)/C(O)=C/C(=O)c1ccc(O)c(O)c1 | > 36000 | 1890 | 2810 | 36 | 182000 | 
12 | COC(=O)/C(O)=C/C(=O)c1ccc(NC(=O)/C=C/c2ccc(O)c(O)c2)cc1 | > 54000 | 1380 | 1820 | 12.4 | 39500 | 
13 | COC(=O)/C(O)=C/C(=O)c1cc(NC(=O)/C=C/c2ccc(O)c(O)c2)cc(NC(=O)/C=C/c2ccc(O)c(O)c2)c1 | > 48000 | 630 | 750 | > 47.7 | > 47700 | 
14 | NC(=O)[C@H](OC(=O)/C=C/c1ccc(O)c(O)c1)[C@@H](OC(=O)/C=C/c1ccc(O)c(O)c1)c1nnn[nH]1 | 420 | 270 | 210 | 5.7 | 31900 | > 350
15 | O=C(O[C@@H](C(=O)O)[C@@H](O)C(=O)O)c1cccn1Cc1ccc(F)cc1 | > 170000 | 47300 | 277000 | 60.8 | 792000 | 
16 | O=C(O[C@@H](C(=O)O)[C@@H](OC(=O)c1cccn1Cc1ccc(F)cc1)C(=O)O)c1cccn1Cc1ccc(F)cc1 | > 90500 | 74200 | 136000 | 28.7 | 374000 | 
17 | O=C(O)C(=O)CC(=O)c1cccn1Cc1ccc(F)cc1 | 400 | 140 | 13000 | > 69.3 | > 69300 | 
18 | O=C(/C=C/c1ccc(O)c(O)c1)OCC(OC(=O)/C=C/c1ccc(O)c(O)c1)c1nnn[nH]1 (racemic) | 850 | 120 | 140 | > 42.5 | > 42500 | 
19 | O=C(/C=C/c1ccc(O)c(O)c1)O[C@@H](C(=O)O)[C@@H](OC(=O)/C=C/c1ccc(O)c(O)c1)C(=O)O [CICHORIC ACID] | 810 | 270 | 220 | 41 | 124000 | 
